Measurements collected from several papers.

`N=c1c2c(-c3ccccc3)c(-c3ccccc3)n(Cc3ccccc3)c2ncn1[C@H]1CC[C@H](O)CC1` gave a Cmax of 81.5 ng/mL (male beagle dog, plasma; oral, 1 mg/kg, single dose).
The clearance of `Cc1nonc1Cn1nnc2c(N3CC[C@H](O)C3)nc(C(C)(C)C)nc21` is reported as 29.9 mL/min/kg (C57BL/6 mouse, plasma; intravenous).
`O=C(Nc1cccnn1)N1CCN([C@@H]2CCOc3cc(C(F)(F)F)ccc32)CC1` has a Tmax of 49.8 min (male Sprague-Dawley rat, plasma; oral, 0.3 mg/kg).
The C0 of `C[C@]12CC[C@H](O)CC1=CC[C@@H]1[C@@H]2CC[C@]2(C)C(n3cnc4ccccc43)=CC[C@@H]12.Cl` is reported as 98.3 ng/mL (mouse, plasma; intravenous, 1 mg/kg).
`CN[C@H](CC(C)C)C(=O)N[C@H]1C(=O)N[C@@H](CC(N)=O)C(=O)N[C@H]2C(=O)NC3C(=O)N[C@H](C(=O)N[C@H](C(=O)NCCC[N+](C)(C)C)c4cc(O)cc(O)c4-c4cc3ccc4O)[C@H](O)c3ccc(c(Cl)c3)Oc3cc2cc(c3OC2OC(CO)C(O)[C@H](O)[C@@H]2O[C@H]2CC(C)(NCc3ccc(-c4ccc(Cl)cc4)cc3)[C@H](O)[C@H](C)O2)Oc2ccc(cc2Cl)[C@H]1O` (some centres unmarked) has a clearance of 2 mL/min/kg (mouse, plasma; intravenous, 50 mg/kg).
The CL/F of `NCC(=O)Nc1ccc(-n2nc(C(F)(F)F)cc2-c2ccc3c(ccc4ccccc43)c2)cc1` is reported as 978 mL/min/kg (mouse, plasma; oral, 80 mg/kg, single dose).
With `NC(=O)[C@@H]1CC(F)(F)CN1C(=O)c1ccc(N2CC(F)(F)C2)c(OCC2CC2)n1` the clearance was 28.5 mL/min/kg (C57BL/6 mouse, plasma; intravenous).
For `CCC[C@@](N)(CO)CCc1ccc(OCCCCCC(C)C)cc1`, the Cmax was 669 nM (dog, plasma; oral, 20 mg/kg, fasted).
`Cl.Cl.O=C(CCN1CCCCC1)c1ccc(-c2ccc(C(=O)CCN3CCCCC3)cc2)cc1` has a Tmax of 45 min (Sprague-Dawley rat, plasma; oral, 100 mg/kg).
`CCN(CC)CCCC[C@H](NC(=O)[C@H](CC(C)C)NC(=O)[C@H](C)NC(=O)[C@H](Cc1ccccc1)NC(=O)c1ccc(C(C)(C)C)cc1)C(=O)N[C@@H](CO)C(=O)OC` has a C0 of 10900 ng/mL (male Swiss mouse, blood; intravenous, 3 mg/kg).
`C[C@]12CC[C@H](n3ccnc3)CC1=CC[C@@H]1[C@@H]2CC[C@]2(C)C(n3cnc4ccccc43)=CC[C@@H]12.Cl` gave a C0 of 544 ng/mL (male CD-1 mouse, plasma; intravenous, 1 mg/kg).
